Compound activity from PubChem.
Most compounds without a hit are left out; they make up all but 1.6% or so of the library.
PAD4 inh: human PAD4 inhibitors, primary screen, biochemical, fluorescence polarization, 1536-well format | Protein-arginine deiminase type-4 (Homo sapiens), Q9UM07 | recombinant PAD4, RCA probe fluorescence polarization | 330,000 compounds, 0.41% hits | inhibition, % at 6.36 µM;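 active = percent inhibition above a cutoff equal to the mean of all tested compounds plus 3 SD, cut at about 15% in these data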;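 also: 0% = PAD4 with RCA probe and DMSO and 100% = probe without PAD4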
JMJD2C inh: inhibitors of GASC-1 histone demethylase, primary screen, biochemical, fluorescence, DELFIA europium; inhibition, % at 2.35 µM; 330,000 compounds, 0.069% hits; GST-JMJD2C(1-420) H3K9me3 demethylation;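 active = more than half of a compound's replicate wells show inhibition beyond 50%, single wells judged on their own value; inconclusive = some, but no more than half, of replicates pass 50% inhibition; inactive = no replicate passes 50% inhibition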;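 also: signal counts dimethyl H3K9 product captured on neutravidin plate; 0% = median of DMSO wells and 100% = 0.3 times that DMSO median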
Apaf-1 inh: inhibitors of human Apaf-1 apoptosome, primary screen, biochemical, DEVD-Rh110 fluorescence, uHTS; Apoptotic protease-activating factor 1 (Homo sapiens), O14727; inhibition, % at 20 µM; reconstituted apoptosome caspase-3 activity; 330,000 compounds, 0.71% hits; active = inhibition of at least 40% at 20 µM;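 also: plate controls were DMSO wells for no effect and DEVD-CHO caspase inhibitor wells for full effect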
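System – cell-free apoptosome with Apaf-1, procaspase-3 and caspase-9 · Buffer or medium – pH 7.5 Hepes buffer with CHAPS, BSA, DTT · Also added – cytochrome c with DEVD-Rh110 · Times – 30 min compound preincubation, 50 min activation, room temperature · Technique – Rh110 fluorescence intensity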
SUMO HTRF inh: inhibitors of in vitro SUMOylation cascade, primary screen, biochemical, HTRF, uHTS; HTRF SUMOylation assay, SAE1/SAE2 + UBC9; 290,000 compounds, 0.36% hits; AID 2006, 2009; inhibition, % at 35 µM; in the data active = inhibition above about 50%, passing the limit was not always enough; inconclusive = no clear call, values can overlap the other calls
GSTO1 counter: inhibitors of recombinant GSTO1, primary screen, counter-screen for RBBP9 inhibitor project, biochemical, fluorescence polarization. Glutathione S-transferase omega-1 (Homo sapiens), P78417. activity-based probe fluorescence polarization. inhibition, % at 5.96 µM. 300,000 compounds, 1.1% hits;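 active = inhibition above the campaign mean inhibition plus 3 SD, cut at about 35% in these data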;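 also: 0% = GSTO1-1 with DMSO and 100% = wells lacking GSTO1-1 enzyme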
Target sequence (P78417 whole entry, looked up): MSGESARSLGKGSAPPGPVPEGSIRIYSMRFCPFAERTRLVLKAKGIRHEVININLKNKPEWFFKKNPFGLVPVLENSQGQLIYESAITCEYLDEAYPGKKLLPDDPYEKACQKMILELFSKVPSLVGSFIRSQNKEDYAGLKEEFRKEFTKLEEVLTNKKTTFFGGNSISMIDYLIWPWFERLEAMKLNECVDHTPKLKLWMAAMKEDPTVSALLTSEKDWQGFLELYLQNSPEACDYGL
TDP2 inh: human TDP2 enzyme inhibitors, primary screen, biochemical, epi absorbance, recombinant enzyme; 370,000 compounds, 0.34% hits; inhibition, % at 12.8 µM; T5PNP hydrolysis, p-nitrophenol absorbance 415 nm;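 active = inhibition above the mean of all tested compounds plus 3 SD, set per campaign, cut at about 25% in these data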;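 also: 0% = DMSO with enzyme and 100% = buffer with substrate but no TDP2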
Target sequence (O95551 whole entry, looked up): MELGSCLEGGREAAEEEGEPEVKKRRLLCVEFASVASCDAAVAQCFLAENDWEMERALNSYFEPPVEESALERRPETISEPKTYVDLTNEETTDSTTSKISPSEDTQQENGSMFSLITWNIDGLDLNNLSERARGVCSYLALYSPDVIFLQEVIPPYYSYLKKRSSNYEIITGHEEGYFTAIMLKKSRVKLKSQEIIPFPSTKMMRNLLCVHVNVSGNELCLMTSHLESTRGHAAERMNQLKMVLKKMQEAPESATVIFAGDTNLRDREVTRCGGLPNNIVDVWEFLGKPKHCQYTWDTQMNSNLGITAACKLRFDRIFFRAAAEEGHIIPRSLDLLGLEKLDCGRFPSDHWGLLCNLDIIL
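System – recombinant human TDP2 · Quantity – TDP2 enzyme at 120 nM final · Doses – single concentration, 12.8 µM nominal, with 1% DMSO · Incubation – 2 h at 37 °C · Measured by – epi absorbance of p-nitrophenol freed from T5PNP by hydrolysis · Read-out – % inhibition relative to enzyme-containing and enzyme-free wells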
Numbers without * were called inactive; ? = inconclusive; / = no result shown.

SMILES	PAD4 inh	JMJD2C inh	Apaf-1 inh	SUMO HTRF inh	GSTO1 counter	TDP2 inh
COc1ccccc1C(=O)Nc1ccccc1SC(=O)c1ccccc1OC	80*	-8	8	-4	-4	0
CN(C(=O)c1cccc(NC(=O)Cc2ccc(NC(=O)C3CCN(C(=O)c4ccccc4)CC3)cc2)c1)C1CCC1	/	/	/	/	/	6
COC(=O)c1ccccc1NC(=O)CSc1nc(C)cc(C)n1	-3	0	-4	-10	7	7
COc1ccc2oc(=O)c(-c3nnc(NCc4ccco4)s3)cc2c1	2	-6	0	?	5	-8
Cc1cccc(NC(=O)Cn2c(O)c(N=NC(=O)c3ccccc3O)c3ccccc32)c1	-3	-1	15	54*	-1	-21
O=c1oc(-c2cccs2)nc2sc3c(c12)CCC3	8	4	-11	51*	-2	0
COc1ccc2c(c1)CN1CN(Cc3ccccc3)S(=O)(=O)CC21 (stereo not drawn)	/	/	/	/	/	4
Cc1cc(C)cc(C(=O)OCCCN(C)C2CN(Cc3cn(Cc4cccc(F)c4)nn3)S(=O)(=O)C2)c1 (stereo not drawn)	/	/	/	/	/	-12
COC(=O)[C@]12C[C@H](CC(=O)N3CCCCC3)C(=O)N(CCc3ccc(OC)c(OC)c3)C1=C[C@H](C1CCCC1)O[C@@H]2C	/	/	/	/	/	-6
CC(C)[C@H](N)C(=O)N[C@@H](Cc1ccccc1)C(=O)N1CCC2CCN(S(=O)(=O)c3ccccc3)CC21 (stereo partly drawn)	/	/	/	/	/	0
CCCC1CCC2(CCC(=O)N2CCSc2ccccc2)CC1 (stereo not drawn)	/	/	/	/	/	-9
COc1ccc(CN2C(=O)Cc3c2nc(N)c2c(N)nc(N4CCCCC4)c(C#N)c32)cc1	-30	13	51*	30	48*	/
O=C1CCC[C@H]2C[C@H](NCc3ccc(Cl)c(Cl)c3)CC[C@]23CCCN13	/	/	/	/	/	0
COC(=O)CCCC1=CC2=CC(=O)C(C)(OC(=O)c3cnc4ccccc4n3)C(=O)C2=CO1 (stereo not drawn)	32*	8	6	/	38*	/
O=[N+]([O-])c1cc(S(=O)(=O)N2CCCC2)ccc1NN=C1CCCCC1	7	6	10	0	-3	-3
Brc1ccc(OCc2nc3ccccc3[nH]2)cc1	-15	15	27	-6	37*	4
CCOC(=O)COc1ccc2c(C#N)c3ccccn3c2c1	/	/	/	36	/	1
O=C(NNC(=O)c1cc(Cl)ccc1O)c1cccc(S(=O)(=O)N2CCOCC2)c1	-2	-4	8	/	37*	-1
C=C(C)c1cccc(C(C)(C)NC(=O)Nc2cccnc2)c1	1	-17	-3	6	-1	-2
COc1ccc(CN2C(=O)CCCC2(C)c2nnnn2-c2c(C)cccc2C)cc1OC (stereo not drawn)	/	/	/	/	/	6
CC(C)OC(=O)CSc1nnc(-c2ccccn2)n1-c1ccccc1	-4	-6	8	-13	37*	9
Cc1ccc(-n2sc3ccccc3c2=O)cc1S(=O)(=O)N1CCCCC1	25*	-1	12	-2	9	-12
O=[N+]([O-])c1cc(C(F)(F)F)cc([N+](=O)[O-])c1NN=C1CCCCC1	-1	2	7	0	37*	3
CCOc1ccccc1CNC(=O)C1CCN(c2nnc(C)c3c(C)n(-c4ccc(C)cc4)nc23)CC1	-3	15	41*	-1	22	-4
Brc1cc2c(cc1Br)OCCOCCOCCO2	6	15	-1	29	37*	-16
SMILES	PAD4 inh	JMJD2C inh	Apaf-1 inh	SUMO HTRF inh	GSTO1 counter	TDP2 inh
Cc1ccc2[nH]c3c(=O)n(CC(=O)NCc4ccco4)ncc3c2c1	-1	6	-12	22	36*	5
O=S1(=O)c2ccccc2N=NN1Cc1ccc(Cl)c(Cl)c1	-7	3	22	10	35*	/
CC1=C2NC(N)=[N+](Cc3ccc4c(c3)OCO4)CC2NOC1 (stereo not drawn)	/	/	/	/	/	1
CC1CCCCN1S(=O)(=O)c1cnc(Cl)c(Br)c1 (stereo not drawn)	-4	5	9	0	71*	-1
O=C(CCC1N=C2c3ccccc3N=C(SCc3ccc(F)cc3)N2C1=O)NCc1ccco1 (stereo not drawn)	-3	9	23	26	-8	6
N#C/C(C(=O)Nc1ccc(Cl)cc1)=C(/S)Nc1ccccc1	1	-18	18	9	52*	-2
CCn1c(=O)c(C(=O)NCCc2ccc(Cl)cc2)c(O)c2ccccc21	-2	60*	14	-10	0	-8
CCNc1nc(NCC)nc(N/N=C/c2ccc(N(C)C)cc2)n1	6	6	-15	-3	7	8
O=C(COc1cccnc1[N+](=O)[O-])c1ccc(Cl)s1	-4	-16	35	42	35*	8
Cn1c(-c2ccc(C=O)s2)nc2c3ccccc3c3ccccc3c21	-2	-8	12	97*	-4	6
C#CCOCCOCCOCCNc1nc(N2CCN(C(=O)[C@H](CCCCN)n3cc([C@@H](N)C(C)CC)nn3)CC2)nc(N2CCN(C(=O)[C@H](CCCCN)n3cc([C@@H](N)C(C)CC)nn3)CC2)n1 (stereo partly drawn)	/	/	/	/	/	-1
O=C1N/C(=N/N=C/c2ccccc2O)SC1Cc1ccc(F)cc1 (stereo not drawn)	1	9	-8	61*	-23	-4
Cc1ccc(S(=O)(=O)N(C)CC(=O)Nc2ccc(C)cn2)cc1	1	27	7	/	5	0
COC(=O)C(Cc1ccccc1)NC(=O)COc1ccc(C(C)(C)C)cc1 (stereo not drawn)	3	61*	14	-18	2	-21
S=C(Nc1ccc(Cl)cc1)OC1CCC12CCC(c1ccccc1)CC2 (stereo not drawn)	/	/	/	/	/	1
O=C(NC1CCCCN(Cc2cccc(Cl)c2)C1=O)c1ccc(Cl)cc1Cl (stereo not drawn)	/	/	/	/	/	-9
Nc1ccc(O)c(C(=O)O)c1	16*	-19	/	/	76*	/
Cc1ccc(-n2c(N)c(C(=O)Nc3c(C)n(C)n(-c4ccccc4)c3=O)c3nc4ccccc4nc32)cc1C	-8	-7	42*	25	-7	/
O=c1c2ccccc2oc2cc(NCCCN3CCOCC3)ccc12	7	2	10	55*	-29	5
Cc1ccc(CN[C@@H]2CC[C@@]34CCCN3C(=O)CCC[C@H]4C2)cc1	/	/	/	/	/	-8
O=C1CCCC2=C1C1(CCCC1)N=C(Nc1nc3cc(Br)ccc3o1)N2	/	/	/	/	/	0
Cc1csc(NC(=O)c2ccc(COc3cccc(F)c3)o2)n1	/	/	/	/	/	-4
Nc1ccc2c(c1)-c1ccccc1S(=O)(=O)N2	6	5	26	14	37*	4
COc1ccc(CN2C(=O)CCCC2(C)c2nnnn2-c2ccc3c(c2)OCCO3)cc1 (stereo not drawn)	/	/	/	/	/	0
